Among the data in ChEMBL document CHEMBL2375276, “Antibacterial oxazolidinone analogues having a N-hydroxyacetyl-substituted seven-membered [1,2,5]triazepane or [1,2,5]oxadiazepane C-ring unit” (Eur J Med Chem, 2013) are MIC values, retold here.

What all share (type): functional
The subject of one test is Haemophilus influenzae. Description: Antibacterial activity against Haemophilus influenzae SR27914 clinical isolate assessed as growth inhibition by CLSI broth microdilution method. The procedure, abridged:
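MIC by CLSI broth microdilution using Haemophilus test medium.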
In general terms: Dilution methods test growth across graded concentrations, often in twofold steps.

In the next test the test system is Streptococcus pneumoniae. Description: Antibacterial activity against Streptococcus pneumoniae SR26207 clinical isolate assessed as growth inhibition by CLSI broth microdilution method. The procedure, abridged:
(§1)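 MIC by CLSI broth microdilution in cation-adjusted Mueller-Hinton broth; S. pneumoniae medium supplemented with 5% lysed horse blood.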

The next test has as its system Moraxella catarrhalis. Put plainly: Antibacterial activity against Moraxella catarrhalis SR26840 clinical isolate assessed as growth inhibition by CLSI broth microdilution method. The procedure, abridged:
as §1

For another test, the system named is Enterococcus faecium. Description: Antibacterial activity against Enterococcus faecium SR7940 clinical isolate assessed as growth inhibition by CLSI broth microdilution method. The procedure, abridged: as §1
In the next test the test system is Enterococcus faecalis. Description: Antibacterial activity against Enterococcus faecalis SR1004 clinical isolate assessed as growth inhibition by CLSI broth microdilution method. Put shortly:
as §1

For test [1], the system named is Staphylococcus aureus. Put plainly: Antibacterial activity against linezolid-resistant Staphylococcus aureus NRS271 assessed as growth inhibition by CLSI broth microdilution method. The procedure, abridged: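 MIC by CLSI broth microdilution in cation-adjusted Mueller-Hinton broth. Lowest concentration inhibiting growth taken as MIC.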
Test [2] concerns Staphylococcus aureus. Description: Antibacterial activity against Staphylococcus aureus Smith assessed as growth inhibition by CLSI broth microdilution method. The procedure, abridged:
as §1

The subject of test [3] is Staphylococcus aureus. Description: Antibacterial activity against Staphylococcus aureus SR20549 clinical isolate assessed as growth inhibition by CLSI broth microdilution method. Put shortly:
as §1

The structures appear in SMILES notation. Values after ≈ are worked out from the molar mass of the structure shown.

Consider `O=C(CO)N1CCN(c2ccc(N3C[C@H](CNc4ccon4)OC3=O)cc2F)CCN1`, for which the MIC turned out to be 32 µg/mL (≈ 73.7 µM) with Haemophilus influenzae; 0.5 µg/mL (≈ 1.15 µM) in the test on Streptococcus pneumoniae; 16 µg/mL (≈ 36.8 µM) in the test with Moraxella catarrhalis; 2 µg/mL (≈ 4.6 µM) with Enterococcus faecium; 2 µg/mL (≈ 4.6 µM) in the test on Enterococcus faecalis; 64 µg/mL (≈ 147 µM) with Staphylococcus aureus [1]. The MIC in the test with Staphylococcus aureus [2] came to 2 µg/mL (≈ 4.6 µM); with Staphylococcus aureus [3], 1 µg/mL (≈ 2.3 µM).

In the case of `O=C(CO)N1CCN(c2c(F)cc(N3C[C@H](Cn4ccnn4)OC3=O)cc2F)CCO1`, the MIC in the test on Haemophilus influenzae turned out to be 16 µg/mL (≈ 36.5 µM); in the test on Streptococcus pneumoniae, 1 µg/mL (≈ 2.28 µM); in the test on Moraxella catarrhalis it was 8 µg/mL (≈ 18.2 µM); in the test on Enterococcus faecium it was 2 µg/mL (≈ 4.56 µM); in the test on Enterococcus faecalis, 2 µg/mL (≈ 4.56 µM); in the test with Staphylococcus aureus [1] it was 16 µg/mL (≈ 36.5 µM). Moreover, the MIC in the test with Staphylococcus aureus [2] was found to be 2 µg/mL (≈ 4.56 µM); in the test on Staphylococcus aureus [3], 1 µg/mL (≈ 2.28 µM).

Turning to `O=C1O[C@@H](Cn2ccnn2)CN1c1cc(F)c(N2CCNOCC2)c(F)c1`, the MIC worked out at 8 µg/mL (≈ 21 µM) in the test with Haemophilus influenzae; 0.5 µg/mL (≈ 1.31 µM) in the test with Streptococcus pneumoniae; 4 µg/mL (≈ 10.5 µM) with Moraxella catarrhalis; 1 µg/mL (≈ 2.63 µM) with Enterococcus faecium; 2 µg/mL (≈ 5.26 µM) in the test with Enterococcus faecalis; 16 µg/mL (≈ 42.1 µM) in the test with Staphylococcus aureus [1]. In addition, the values for the MIC in the test on Staphylococcus aureus [2] and in the test on Staphylococcus aureus [3] were 2 µg/mL (≈ 5.26 µM) and 1 µg/mL (≈ 2.63 µM), respectively.

Take `O=C1O[C@@H](CNc2ccon2)CN1c1cc(F)c(N2CCNOCC2)c(F)c1`: the MIC with Haemophilus influenzae came to 16 µg/mL (≈ 40.5 µM); in the test with Streptococcus pneumoniae, 0.125 µg/mL (≈ 0.316 µM); in the test on Moraxella catarrhalis it was 4 µg/mL (≈ 10.1 µM); with Enterococcus faecium, 1 µg/mL (≈ 2.53 µM); in the test on Enterococcus faecalis, 0.5 µg/mL (≈ 1.26 µM); with Staphylococcus aureus [1], 16 µg/mL (≈ 40.5 µM). Moreover, the MIC with Staphylococcus aureus [2] is 1 µg/mL (≈ 2.53 µM); in the test with Staphylococcus aureus [3], 0.5 µg/mL (≈ 1.26 µM).

In the case of `CC(=O)NC[C@H]1CN(c2ccc(N3CCNN(C(=O)CO)CC3)c(F)c2)C(=O)O1`, the MIC with Haemophilus influenzae turned out to be 16 µg/mL (≈ 39.1 µM); with Streptococcus pneumoniae, 1 µg/mL (≈ 2.44 µM); in the test with Moraxella catarrhalis it was 8 µg/mL (≈ 19.5 µM); with Enterococcus faecium it was 4 µg/mL (≈ 9.77 µM); with Enterococcus faecalis, 2 µg/mL (≈ 4.88 µM); with Staphylococcus aureus [1], 64 µg/mL (≈ 156 µM). The figures for the MIC in the test with Staphylococcus aureus [2] and in the test on Staphylococcus aureus [3] were 2 µg/mL (≈ 4.88 µM) and 4 µg/mL (≈ 9.77 µM), respectively.

On to `CC(=O)NC[C@H]1CN(c2cc(F)c(N3CCNN(C(=O)CO)CC3)c(F)c2)C(=O)O1`, for which the MIC in the test on Haemophilus influenzae came out at 8 µg/mL (≈ 18.7 µM); in the test with Streptococcus pneumoniae, 0.25 µg/mL (≈ 0.585 µM); with Moraxella catarrhalis it was 4 µg/mL (≈ 9.36 µM); in the test with Enterococcus faecium, 4 µg/mL (≈ 9.36 µM); in the test on Enterococcus faecalis, 2 µg/mL (≈ 4.68 µM); with Staphylococcus aureus [1], 16 µg/mL (≈ 37.4 µM). For the same molecule, the MIC with Staphylococcus aureus [2] and with Staphylococcus aureus [3] was 1 µg/mL (≈ 2.34 µM) each time.

As to `CC(=O)NC[C@H]1CN(c2cc(F)c(N3CCON(C(=O)CO)CC3)c(F)c2)C(=O)O1`, the MIC with Haemophilus influenzae came out at 16 µg/mL (≈ 37.3 µM); in the test on Streptococcus pneumoniae, 1 µg/mL (≈ 2.33 µM); with Moraxella catarrhalis it was 8 µg/mL (≈ 18.7 µM); in the test on Enterococcus faecium it was 2 µg/mL (≈ 4.67 µM); with Enterococcus faecalis it was 4 µg/mL (≈ 9.34 µM); in the test on Staphylococcus aureus [1], 32 µg/mL (≈ 74.7 µM). Also, the MIC in the test on Staphylococcus aureus [2] and in the test with Staphylococcus aureus [3] was 2 µg/mL (≈ 4.67 µM) in each case.

Consider `CC(=O)NC[C@H]1CN(c2cc(F)c(N3CCNOCC3)c(F)c2)C(=O)O1`, for which the MIC was 16 µg/mL (≈ 43.2 µM) in the test on Haemophilus influenzae; 0.25 µg/mL (≈ 0.675 µM) in the test with Streptococcus pneumoniae; 4 µg/mL (≈ 10.8 µM) with Moraxella catarrhalis; 1 µg/mL (≈ 2.7 µM) in the test with Enterococcus faecium; 2 µg/mL (≈ 5.4 µM) with Enterococcus faecalis; 16 µg/mL (≈ 43.2 µM) in the test on Staphylococcus aureus [1]. The MIC with Staphylococcus aureus [2] and with Staphylococcus aureus [3] was 1 µg/mL (≈ 2.7 µM) in each case.

As to `CC(=S)NC[C@H]1CN(c2cc(F)c(N3CCNOCC3)c(F)c2)C(=O)O1`, the MIC in the test on Haemophilus influenzae turned out to be 2 µg/mL (≈ 5.18 µM); in the test on Streptococcus pneumoniae, 0.063 µg/mL (≈ 0.163 µM); in the test on Moraxella catarrhalis, 1 µg/mL (≈ 2.59 µM); in the test with Enterococcus faecium, 0.125 µg/mL (≈ 0.323 µM); in the test on Enterococcus faecalis it was 0.25 µg/mL (≈ 0.647 µM); in the test on Staphylococcus aureus [1] it was 4 µg/mL (≈ 10.4 µM). Moreover, the MIC in the test on Staphylococcus aureus [2] and in the test on Staphylococcus aureus [3] was 0.25 µg/mL (≈ 0.647 µM) in each case.

Regarding `COC(=S)NC[C@H]1CN(c2cc(F)c(N3CCNOCC3)c(F)c2)C(=O)O1`, the MIC in the test with Haemophilus influenzae stood at 8 µg/mL (≈ 19.9 µM); with Streptococcus pneumoniae, 0.125 µg/mL (≈ 0.311 µM); in the test with Moraxella catarrhalis it was 1 µg/mL (≈ 2.48 µM); with Enterococcus faecium it was 0.25 µg/mL (≈ 0.621 µM); in the test on Enterococcus faecalis, 0.5 µg/mL (≈ 1.24 µM); with Staphylococcus aureus [1], 4 µg/mL (≈ 9.94 µM). Moreover, the MIC with Staphylococcus aureus [2] was 0.5 µg/mL (≈ 1.24 µM); in the test with Staphylococcus aureus [3], 0.25 µg/mL (≈ 0.621 µM).
